Results reported in ChEMBL document CHEMBL5338787, “Discovery of Novel Bruton's Tyrosine Kinase PROTACs with Enhanced Selectivity and Cellular Efficacy” (J Med Chem, 2023).
Activity calls are given as the source filed them. The calls are words filed in the database; no cut-off is given here.

Columns and labels:
[1] = biological target: T1, Protein cereblon/Tyrosine-protein kinase BTK (Homo sapiens, UniProt Q06187+Q96SW2); assay: PROTAC activity at BTK/CRBN protein protein interaction in human Ramos cell assessed as Hook effect incubated at >333 nM for 17 hrs measured by Western blot analysis; format: cell-based
T1 sequence (Q06187 2-659 limits assumed): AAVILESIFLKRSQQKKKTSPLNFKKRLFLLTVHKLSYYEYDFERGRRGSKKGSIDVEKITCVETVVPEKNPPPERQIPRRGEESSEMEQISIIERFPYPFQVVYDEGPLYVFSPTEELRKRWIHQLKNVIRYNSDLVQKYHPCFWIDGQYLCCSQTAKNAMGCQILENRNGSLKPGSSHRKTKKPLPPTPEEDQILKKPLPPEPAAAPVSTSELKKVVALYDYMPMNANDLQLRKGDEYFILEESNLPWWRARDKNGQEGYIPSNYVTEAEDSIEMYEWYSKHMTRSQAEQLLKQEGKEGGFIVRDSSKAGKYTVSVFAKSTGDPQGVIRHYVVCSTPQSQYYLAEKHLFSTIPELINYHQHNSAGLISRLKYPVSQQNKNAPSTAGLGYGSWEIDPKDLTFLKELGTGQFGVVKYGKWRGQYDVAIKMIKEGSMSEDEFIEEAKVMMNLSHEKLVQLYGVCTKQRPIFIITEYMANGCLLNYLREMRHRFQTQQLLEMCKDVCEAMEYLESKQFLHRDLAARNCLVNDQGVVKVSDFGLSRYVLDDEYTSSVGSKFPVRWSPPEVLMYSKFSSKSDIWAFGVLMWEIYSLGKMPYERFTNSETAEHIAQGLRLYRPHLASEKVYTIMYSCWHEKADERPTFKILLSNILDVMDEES
T1 sequence (Q96SW2 whole entry partner): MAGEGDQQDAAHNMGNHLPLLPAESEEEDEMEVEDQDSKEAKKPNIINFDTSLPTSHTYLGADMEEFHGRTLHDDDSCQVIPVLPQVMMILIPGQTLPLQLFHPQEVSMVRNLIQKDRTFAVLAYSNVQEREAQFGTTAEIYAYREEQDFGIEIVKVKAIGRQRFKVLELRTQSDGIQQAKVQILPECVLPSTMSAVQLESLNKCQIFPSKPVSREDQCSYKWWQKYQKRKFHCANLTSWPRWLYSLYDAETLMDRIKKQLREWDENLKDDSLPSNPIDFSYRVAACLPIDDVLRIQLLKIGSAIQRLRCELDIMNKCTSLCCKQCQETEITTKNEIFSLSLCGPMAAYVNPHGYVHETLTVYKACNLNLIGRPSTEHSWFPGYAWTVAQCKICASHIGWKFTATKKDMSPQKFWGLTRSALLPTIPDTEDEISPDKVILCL
Method in brief: (§1)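 Ramos or JeKo-1 cells (2 × 10^6 per well) were exposed for 17 h to 3000–0.15 nM PROTAC in 3-fold steps. Cells were lysed and analysed by western blot, with BTK normalised to β-actin. DC50 and Dmax come from the dose-response; DC50 is the mean ± SD of two independent experiments.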

[2] = biological target: Tyrosine-protein kinase BTK (Homo sapiens, UniProt Q06187); assay: Inhibition of BTK in HEK293 cells using NanoGlo substrate incubated for 2 hrs by NanoBRET assay; format: cell-based
Chain of Tyrosine-protein kinase BTK (Q06187 whole entry): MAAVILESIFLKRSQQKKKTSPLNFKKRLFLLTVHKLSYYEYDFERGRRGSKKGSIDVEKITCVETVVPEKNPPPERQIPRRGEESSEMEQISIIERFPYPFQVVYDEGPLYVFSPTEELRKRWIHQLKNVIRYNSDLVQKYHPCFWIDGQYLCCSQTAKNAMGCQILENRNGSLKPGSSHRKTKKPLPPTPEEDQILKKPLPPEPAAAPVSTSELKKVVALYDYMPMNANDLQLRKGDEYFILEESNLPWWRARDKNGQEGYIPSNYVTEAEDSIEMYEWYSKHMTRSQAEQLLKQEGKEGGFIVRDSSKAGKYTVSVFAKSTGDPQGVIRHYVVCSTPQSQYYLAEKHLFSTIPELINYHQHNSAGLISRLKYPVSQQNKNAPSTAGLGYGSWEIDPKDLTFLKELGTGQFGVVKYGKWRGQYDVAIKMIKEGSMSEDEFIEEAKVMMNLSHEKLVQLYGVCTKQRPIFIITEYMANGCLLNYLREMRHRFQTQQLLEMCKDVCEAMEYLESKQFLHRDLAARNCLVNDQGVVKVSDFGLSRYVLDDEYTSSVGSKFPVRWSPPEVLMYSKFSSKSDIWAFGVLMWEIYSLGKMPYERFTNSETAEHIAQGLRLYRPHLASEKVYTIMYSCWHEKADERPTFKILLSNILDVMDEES

[3] = system: TMD8; assay: Induction of apoptosis in human TMD8 cells assessed as increase in cleaved caspase 3 level measured after 48 hrs by Western blot analysis; format: functional, cell-based; details: dose 0.15-3000 nM
Method in brief: (§2)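 TMD8 or Mino cells (2 × 10^6 per well) exposed 48 h to 3000–0.15 nM (3-fold dilution) or 1% DMSO. Lysates BCA-normalised, 8–30 μg per lane on 4–20% Tris-glycine gels, transferred to nitrocellulose, probed with antibodies, HRP chemiluminescence detection and densitometry. Representative of two independent experiments.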

[4] = system: MINO; assay: Induction of apoptosis in human MINO cells assessed as downregulation in Bcl-2 level measured at 0.15 to 3000 nM after 48 hrs by Western blot analysis; format: functional, cell-based; details: dose 0.15-3000 nM; method in brief: as §2
[5] = system: MINO; assay: Induction of apoptosis in human MINO cells assessed as decrease in PARP level measured after 48 hrs by Western blot analysis; format: functional, cell-based; details: dose 0.15-3000 nM; method in brief: as §2
[6] = system: TMD8; assay: Induction of apoptosis in human TMD8 cells at 333 nM for 48 hrs by Annexin-V/propidium iodide staining based flow cytometric analysis; format: functional, cell-based
Method in brief: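 Cells plated at 2 × 10^6 per well and treated 48 h at 3,000–0.15 nM (3-fold dilutions) or 1% DMSO. Harvested, washed in cold PBS, stained with Annexin V Alexa Fluor 488/propidium iodide, analysed by flow cytometry for % live, apoptotic and necrotic cells. Mean of two independent experiments.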

[7] = biological target: T1, Protein cereblon/Tyrosine-protein kinase BTK; assay: PROTAC activity at BTK/CRBN protein protein interaction in human JeKo-1 cell assessed as Hook effect incubated at >333 nM for 17 hrs measured by Western blot analysis; format: cell-based; method in brief: as §1
[8] = biological target: T1, Protein cereblon/Tyrosine-protein kinase BTK; assay: PROTAC activity at BTK/CRBN protein protein interaction in human Ramos cell assessed as degradation of BTK preincubated with neddylation inhibitor MLN-4924 for 2 hrs followed by compound addition at 111 nM for 4 hrs measured by Western blot analysis; format: cell-based
Method in brief: (§3)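 Ramos cells were pre-treated for 2 h with bortezomib (proteasome inhibitor) or MLN-4924 (NEDD8-activating enzyme inhibitor), then given 111 nM degrader for 4 h. BTK level was assessed by western blot.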

[9] = system: MINO; assay: Induction of apoptosis in human MINO cells assessed as increase in cleaved PARP level measured after 48 hrs by Western blot analysis; format: functional, cell-based; details: dose 0.15-3000 nM; method in brief: as §2
[10] = system: TMD8; assay: Cytotoxicity against human TMD8 cells incubated for 48 hrs by celltitre glo 2.0 assay; format: functional, cell-based; details: TMD8, 48 h
[11] = system: TMD8; assay: Induction of apoptosis in human TMD8 cells assessed as increase in cleaved PARP level measured after 48 hrs by Western blot analysis; format: functional, cell-based; details: dose 0.15-3000 nM; method in brief: as §2
[12] = system: MINO; assay: Induction of apoptosis in human MINO cells assessed as increase in cleaved caspase 3 level measured after 48 hrs by Western blot analysis; format: functional, cell-based; details: dose 0.15-3000 nM; method in brief: as §2
[13] = biological target: T1, Protein cereblon/Tyrosine-protein kinase BTK; assay: PROTAC activity at BTK/CRBN protein protein interaction in human Ramos cell assessed as degradation of BTK preincubated with proteasome inhibitor bortezomib for 2 hrs followed by compound addition at 111 nM for 4 hrs measured by Western blot analysis; format: cell-based; method in brief: as §3

C[C@H]1CN(C(=O)CNc2cccc3c2C(=O)N(C2CCC(=O)NC2=O)C3=O)CCN1c1ccc(Nc2cc(-c3ccnc(N4CCn5c(cc6c5CC(C)(C)C6)C4=O)c3CO)cn(C)c2=O)nc1 (stereo partly drawn)
Activity [1]: Active | IC50 [2]: 0.097 µM | Activity [3]: Active | Activity [4]: Active | Activity [5]: Active | Activity [6]: Active | Activity [7]: Active | Activity [8]: inactive | Activity [9]: Active | IC50 [10]: 0.0014 µM | Activity [11]: Active | Activity [12]: Active | Activity [13]: inactive
